Source: PubChem (several laboratories)
HIF act: HIF pathway transcriptional activators, primary screen, cell-based, U2OS HRE-luciferase, luminescence; U2OS HRE-luciferase reporter; normalized: DMSO 0%, desferrioxamine 100%; activation, % at 7.5 µM (by protocol); 300,000 tested, 0.32% active; AID 1910, 2009;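 active = mean activation of at least 10% of the iron chelator positive control signal, with at least half of replicates also reaching 10%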
SR-BI HDL uptake: inhibitors of SR-BI mediated HDL lipid uptake, primary screen, ldlA[mSR-BI] cells, fluorescence, single point; Scavenger receptor class B member 1 (Mus musculus), Q61009; inhibition, % at 12.5 µM; ldlA[mSR-BI] CHO cells, DiI-HDL uptake fluorescence, 3 h; 320,000 tested, 0.96% active;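 active = mean replicate inhibition of at least 70% and a set share of replicates each scoring 70 or more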
Target sequence (Q61009 whole entry, looked up): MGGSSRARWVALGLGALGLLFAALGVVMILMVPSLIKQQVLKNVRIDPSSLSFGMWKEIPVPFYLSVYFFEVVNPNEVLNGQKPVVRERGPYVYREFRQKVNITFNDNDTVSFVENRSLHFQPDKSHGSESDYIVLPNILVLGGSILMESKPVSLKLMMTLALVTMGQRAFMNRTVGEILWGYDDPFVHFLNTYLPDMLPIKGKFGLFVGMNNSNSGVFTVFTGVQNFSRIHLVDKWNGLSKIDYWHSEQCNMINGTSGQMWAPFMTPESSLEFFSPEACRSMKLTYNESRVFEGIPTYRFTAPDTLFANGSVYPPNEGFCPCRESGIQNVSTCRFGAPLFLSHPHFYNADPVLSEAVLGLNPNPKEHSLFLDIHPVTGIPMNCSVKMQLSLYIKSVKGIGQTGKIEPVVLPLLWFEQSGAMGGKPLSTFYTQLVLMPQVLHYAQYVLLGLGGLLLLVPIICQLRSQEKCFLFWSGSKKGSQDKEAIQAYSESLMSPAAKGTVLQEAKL
SR-BI uptake up: activators of SR-BI mediated DiI-HDL uptake, primary screen, ldlA[mSR-BI] CHO cells, DiI fluorescence; activation, % at 12.5 µM; 3 h; 100 = double the neutral-control signal; AID 504775, 2011; 320,000 tested, 0.096% active;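 active = mean replicate activation of at least 60% and every replicate at or above 60%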
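Test system: SR-BI-overexpressing, LDLR-lacking CHO cells; Medium: Ham's F12 with 0.5% BSA, HEPES 25 mM, pH 7.4; Schedule: 3 h, 37 °C; Technique: bottom-read fluorescence, 550/595 nm.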
GAA850 FXN act: FXN promoter activators, primary screen, cell-based, luciferase luminescence, HEK293 lucGAA850 | 360,000 tested, 0.56% active | HEK293 lucGAA850 FXN promoter luciferase reporter, 24 h; percent of 10 µM SAHA response | activation, % at 6 µM | AID 540364, 2011;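 active = activation above the average of all compounds screened plus 3 SD, cutoff fixed separately per campaign, cut at about 7.5% in these data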
ABCB6 inh MLPCN: ABCB6 transporter inhibitors, primary screen, K562-ABCB6 cells, flow cytometry, MLPCN library. K562-ABCB6 porphyrin accumulation, 1 h; active compounds read low. fluorescence ratio to DMSO, % at 10 µM. 360,000 tested, 0.19% active;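 active = fluorescence ratio to DMSO below 75%, the collection mean minus 3 SD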;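 note: signal is porphyrin accumulated inside mitochondria; lower ratio means ABCB6 inhibition with less porphyrin fluorescence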
AHR act: AHR activators, primary screen, cell-based, luminescence, luciferase reporter, human. Aryl hydrocarbon receptor (Homo sapiens), P35869. AHR-responsive luciferase reporter cells. activation, % at 5 µM. 320,000 tested, 2.5% active. AID 2796, 2010; in the data active = activation above about 47%
ABCB6 inh CP1: ABCB6 transporter inhibitors, confirmation, K562-ABCB6 cells, flow cytometry, cherry pick 1; shares compounds with ABCB6 inh MLPCN; K562-ABCB6 porphyrin accumulation, 1 h; active compounds read low; ratio response (% of DMSO), % at 10 µM; 700 tested, under 10 active;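 active = repeat-averaged ratio response below 75% of DMSO, the collection mean minus 3 SD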;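 note: median porphyrin fluorescence at 575 nm with 488 nm excitation from mitochondria; lower ratio means less porphyrin signal so ABCB6 inhibition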
Hits are given with their value; . = inactive; ? = inconclusive; / = no result given. Shown are actives, neighbours in structure and some others; about 3.9% of the full set was active somewhere.

SMILES	HIF act	SR-BI HDL uptake	SR-BI uptake up	GAA850 FXN act	ABCB6 inh MLPCN	AHR act	ABCB6 inh CP1
CC(=O)c1cccc(NC(=O)C2(C)Cc3c(-c4cccc(C(F)(F)F)c4)ccnc3O2)c1 (centres undefined)	/	/	/	.	.	/	.
Cc1ccc(OCC(O)CNC(=O)c2ccccc2C(=O)O)cc1 (centres undefined)	.	.	.	.	71	.	.
C/C(CC(=O)Nc1ccc(Cl)cc1C(F)(F)F)=N\NC(=O)c1cccs1	.	.	.	.	.	.	/
CN(C)C(=O)c1cn(-c2ccccc2)nc1-c1cc2ccccc2o1	.	.	.	.	35	.	.
CN(C)S(=O)(=O)c1ccc(C(=O)NCCC(=O)N2CCCC2)cc1	.	.	.	.	70	.	.
O=C1C(C=Nc2ccccc2)=C(O)c2ccccc21	.	.	.	.	71.0	.	.
CC(C)(C)CN1CCC(Oc2cccc(C(=O)N3CCNC(=O)C3(C)C)c2)CC1	.	.	.	.	14.0	.	.
O=C1[C@H](Cc2ccccc2)NCC=CC[C@@H](c2ccco2)N1Cc1ccccc1	/	.	.	.	.	/	/
CCn1c(SCC(=O)Nc2nc3ccc(OC)cc3s2)nc2c1c(=O)n(C)c(=O)n2C	.	.	.	.	72.0	.	.
CCCC(=O)Nc1nc2ccc(C(=O)OCC)cc2s1	.	.	.	.	.	.	/
COc1ccc(C(=O)NCCCSc2ccccc2)cc1F	.	.	.	.	.	.	/
c1ccc(CNc2ccc(CNc3ncn[nH]3)cc2)cc1	.	.	.	.	.	.	/
COc1cc2c(C(=O)NCCN(C)C)cn(CC(C)C)c(=O)c2cc1OC	.	.	.	.	69.0	.	.
CC(C)c1ccc([N+](=O)[O-])cc1S(=O)(=O)N1CCN(C)CC1	.	.	.	.	72.0	.	.
CN(C)c1nc(=NCc2ccco2)ss1	.	.	.	.	.	.	/
c1ccc(-c2noc(CCC3CCCC3)n2)cc1	.	.	.	.	.	.	/
CCN1CCN(S(=O)(=O)c2ccc(OC)c(Br)c2)CC1	.	.	.	.	74.0	.	.
Cc1nc2ccccc2c2oc(C(=O)NCCN3CCN(C)CC3)cc12	.	.	.	.	.	.	/
Cc1nn(Cc2ccc(Cl)cc2)c(=O)n1N(C)c1ncc(C(F)(F)F)cc1Cl	.	.	.	.	.	.	/
COc1cccc(NC(=O)CN2CCCCCC2)c1	.	.	.	.	.	.	/
Cc1ccc(C)c(Cc2c(C)nc3c(C(=O)N4CCOCC4)cnn3c2C)c1	.	.	.	.	.	.	.
CC(=O)Oc1ccc2cc(-c3cccnc3)c(=O)oc2c1	/	.	.	.	.	/	/
C=CCn1c(SCCC)nc2sc3c(c2c1=O)CCc1ccccc1-3	.	.	.	.	.	.	/
CSCc1c(C(=O)Nc2ccccc2N2CCOCC2)oc2ccccc12	/	.	.	.	.	.	/
CCn1ncc(Br)c1C(=O)Nc1cccc(F)c1	.	.	.	.	.	.	/
SMILES	HIF act	SR-BI HDL uptake	SR-BI uptake up	GAA850 FXN act	ABCB6 inh MLPCN	AHR act	ABCB6 inh CP1
CC(C)NCc1nnc(-c2ccc(Cl)cc2)o1	.	.	.	.	71	.	.
Cc1cc([N+](=O)[O-])nn1Cc1noc(C(=O)NCc2ccc3c(c2)OCO3)n1	.	/	/	.	.	.	/
NC(=O)c1ccc(NC(=O)CCNC(=O)c2ccco2)cc1	/	/	/	.	.	.	/
CC1(C(=O)Nc2cccnc2)Cc2c(-c3cccc(C(F)(F)F)c3)ccnc2O1 (centres undefined)	/	/	/	.	.	/	.
Cn1c(=O)c2c(nc(NCCOc3ccc(C(C)(C)C)cc3)n2C)n(C)c1=O	.	.	.	.	74	.	.
CN(C)c1ccc2c(c1)Sc1cc(N(C)C)ccc1N2C(=O)c1ccccc1	.	.	.	.	73	.	.
C#CCOCCOCCOCCNc1nc(N2CCN(C(=O)[C@H](C(C)C)n3cc(CCO)nn3)CC2)nc(N2CCN(C(=O)[C@H]([C@@H](C)CC)n3cc(CCCCN)nn3)CC2)n1	.	.	.	.	.	.	/
Cn1nc(OC(=O)Nc2ccc(Cl)cc2)cc1C(F)(F)F	.	/	/	/	/	.	/
Cc1cc(C)c2cc(C(=O)Nc3ccc4c(c3)OCO4)[nH]c2c1	.	/	/	/	/	.	/
Cc1ccc(NC(=O)Nc2ccc3c(c2)OCO3)nc1	.	.	.	.	.	.	/
CCc1ccc(CCC(=O)Nc2sc(C)c(C)c2C(=O)OC)o1	.	.	.	.	69	.	.
O=[N+]([O-])c1cnccc1Nc1cccc(F)c1	.	.	.	.	.	.	/
O=C(N/N=C/c1ccc2c(c1)OCO2)c1ccc(NC(=O)c2ccccc2Cl)cc1	.	?	.	.	.	.	/
CCOC(=O)N1CCN(S(=O)(=O)c2ccc(C(=O)Nc3sc4c(c3C(N)=O)CCN(CC)C4)cc2)CC1	.	.	.	.	73.0	.	.
COC(=O)[C@@H](NC(=O)Nc1ccc(S(N)(=O)=O)cc1)C(C)C	.	.	.	.	71.0	.	.
CC1(C(=O)Nc2cccnc2)Cc2c(-c3ccc4c(c3)OCO4)ccnc2O1 (centres undefined)	/	/	/	.	.	/	.
Cc1ccccc1Cc1c(C)nc2c(C(=O)NCc3ccco3)cnn2c1C	.	.	.	.	70.0	.	.
COc1cc(/C=N/N(C)c2ccccc2)ccc1O	.	.	.	.	.	.	/
Cc1c(NC(=O)c2cccs2)cccc1-c1nc2ccccc2s1	.	.	.	.	.	.	/
O=C(Nc1ccc(Nc2ccccc2)cc1)Nc1ccccc1Cl	.	.	.	.	10.0	.	.
O=C(COC(=O)COc1ccc(Br)cc1)NC1CCCCCC1	/	.	.	.	.	.	/
